ChEMBL document CHEMBL3351523 (Bioorg Med Chem, 2014)

Columns and labels:
[1] = Cytotoxicity against mock-infected human MT4 cells after 96 hrs by MTT assay; type: cell-based
Outline: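 Exponentially growing MT-4 cells were seeded at 1 × 10^5 cells/mL in RPMI-1640 with 10% FBS and held at 37 °C, 5% CO2 with serial compound dilutions. Viability was read by MTT after 96 h. CC50 from linear regression against untreated controls.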

[2] = test system: Human immunodeficiency virus 1; assay: Antiviral activity against HIV1 infected in human MT4 cells assessed as inhibition of virus-induced cytopathogenicity after 4 days by MTT assay; type: functional, organism-based; conditions: Human immunodeficiency virus 1, MT4, 96 h
Outline: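 MT-4 cells (1 × 10^4/well in RPMI) were infected acutely with HIV-1 IIIB, 100 CCID50 (m.o.i. 0.01), with serial dilutions from 100 µM, 1:5. After 4 days at 37 °C, protection from virus-induced cytopathogenicity was read by MTT. EC50 came from linear regression against untreated controls.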

[3] = Cytotoxicity against mock-infected MDBK cells after 48 to 96 hrs by MTT assay; type: cell-based, Bos taurus; conditions: cattle
Outline: (§1)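 Mock-infected MDBK (6 × 10^5 cells/mL; MEM-E, 10% horse serum, 1 mM pyruvate) or BHK (1 × 10^6 cells/mL; MEM-E, 10% FBS) cells were incubated at 37 °C, 5% CO2 with serial dilutions from 100 µM, 1:5. Viability by MTT after 48–96 h. CC50 from linear regression against untreated controls.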

[4] = test system: Bovine viral diarrhea virus 1; assay: Antiviral activity against Bovine viral diarrhea virus infected in MDBK cells assessed as inhibition of virus-induced cytopathogenicity after 3 to 4 days by MTT assay; type: functional, organism-based; conditions: Bovine viral diarrhea virus isolates and strains
[5] = Cytotoxicity against mock-infected BHK21 cells after 48 to 96 hrs by MTT assay; type: functional; conditions: Mesocricetus auratus, BHK-21; outline: as §1
Yellow fever virus = assay: Antiviral activity against Yellow fever virus infected in BHK21 cells assessed as inhibition of virus-induced cytopathogenicity after 3 to 4 days by MTT assay; type: functional, organism-based; conditions: BHK-21
Reovirus sp. = assay: Antiviral activity against Reovirus type-1 infected in BHK21 cells assessed as inhibition of virus-induced cytopathogenicity after 3 to 4 days by MTT assay; type: functional, organism-based; conditions: BHK-21
[6] = Cytotoxicity against mock-infected african green monkey Vero 76 cells after 48 to 96 hrs by MTT assay; type: cell-based; conditions: chlorocebus sabaeus, mock-infected Vero 76 cells
Coxsackievirus B5 = assay: Antiviral activity against Coxsackievirus B5 infected in african green monkey Vero 76 cells assessed as reduction in plaque number after 3 days by plaque reduction assay; type: functional, organism-based; conditions: Enterovirus B, 72 h
Poliovirus 1 = assay: Antiviral activity against Poliovirus type 1 Sabin strain infected in african green monkey Vero 76 cells assessed as reduction in plaque number after 2 days by plaque reduction assay; type: functional, organism-based; conditions: Enterovirus C, 48 h
[7] = test system: Respiratory syncytial virus; assay: Antiviral activity against Respiratory syncytial virus infected in african green monkey Vero 76 cells assessed as reduction in plaque number after 5 days by plaque reduction assay; type: functional, organism-based; conditions: human respiratory syncytial virus, 120 h
[8] = test system: Vesicular stomatitis virus; assay: Antiviral activity against Vesicular stomatitis virus infected in african green monkey Vero 76 cells assessed as reduction in plaque number after 2 days by plaque reduction assay; type: functional, organism-based; conditions: 48 h
Vaccinia virus = assay: Antiviral activity against Vaccinia Virus infected in african green monkey Vero 76 cells assessed as reduction in plaque number after 3 days by plaque reduction assay; type: functional, organism-based; conditions: Orthopoxvirus vaccinia, 72 h
Human alphaherpesvirus 1 = assay: Antiviral activity against HSV1 infected in african green monkey Vero 76 cells assessed as reduction in plaque number after 3 days by plaque reduction assay; type: functional, organism-based; conditions: Human alphaherpesvirus 1, Vero, 72 h
[9] = Selectivity index, ratio of CC50 for african green monkey Vero 76 cells to EC50 for Coxsackievirus B5; type: toxicity, cell-based; conditions: read-out: Ratio CC50/EC50
Outline: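 Mock-infected Vero-76 cells were tested in parallel on the same 24-well plates as the plaque assays (seeding 4 × 10^5 cells/mL, D-MEM with FBS), with serial compound dilutions at 37 °C, 5% CO2. Viability was read after 48–96 h by crystal violet staining. CC50 by linear regression; selectivity index = Vero-76 CC50/EC50 for CVB-5 or RSV.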

SMILES	CC50 at 96 h [1] [µM]	EC50 [2] [µM]	CC50 [3] [µM]	EC50 [4] [µM]	CC50 [5] [µM]	EC50 (Yellow fever virus) [µM]	EC50 (Reovirus sp.) [µM]	CC50 [6] [µM]	EC50 (Coxsackievirus B5) [µM]	EC50 (Poliovirus 1) [µM]	EC50 [7] [µM]	EC50 [8] [µM]	EC50 (Vaccinia virus) [µM]	EC50 (Human alphaherpesvirus 1) [µM]	selectivity ratio [9]
Nc1ccc(Cc2nc3cc(C(F)(F)F)ccc3[nH]2)cc1	> 100	> 100	> 100	> 100	> 100	> 100	> 100	> 100	11	> 100	> 100	> 100	> 100	> 100	> 9.09
COc1ccc(Cc2nc3cc(C(F)(F)F)ccc3[nH]2)cc1	69	> 100	56	> 100	60	> 100	> 100	92	20	> 100	> 100	> 100	> 100	> 100	4.6
c1ccc2[nH]c(SC[C@@H]3CCCN4CCCC[C@H]34)nc2c1	> 100	> 100	> 100	> 100	> 100	> 100	> 100	> 100	48	> 100	> 100	> 100	> 100	> 100	> 2.08
FC(F)(F)c1ccc2c(c1)nc(Cc1ccccc1)n2C[C@@H]1CCCN2CCCC[C@H]12	> 100	> 100	> 100	> 100	15	> 100	> 100	> 100	10	60	> 100	> 100	> 100	> 100	> 10
COc1ccc(-c2nc3cc(C(F)(F)F)ccc3n2C[C@H]2CCCN3CCCC[C@H]23)cc1	42	> 100	57	> 100	30	> 100	> 100	> 100	54	> 100	> 100	> 100	> 100	> 100	> 1.85
c1ccc(-c2nc3ccccc3n2[C@H]2CCCN3CCCC[C@H]23)cc1	> 100	> 100	> 100	> 100	> 100	> 100	> 100	≥ 100	80	> 100	> 100	68	> 100	> 100	> 1.25
FC(F)(F)c1ccc2c(c1)nc(Cc1ccccc1)n2C[C@H]1CCCN2CCCC[C@H]12	100	> 100	28	> 100	25	> 100	> 100	93	75	> 100	> 100	> 100	> 100	> 100	1.24
Nc1ccc(Cc2nc3ccccc3[nH]2)cc1	> 100	> 100	> 100	> 100	> 100	> 100	> 100	> 100	17	58	> 100	> 100	> 100	> 100	> 5.88
FC(F)(F)c1ccc2c(c1)nc(CC1CCCC1)n2C[C@@H]1CCCN2CCCC[C@H]12	11	> 100	35	> 100	32	> 100	> 100	> 100	11	> 100	> 100	> 100	> 100	> 100	> 9.09
Cc1nc2cc(C(F)(F)F)ccc2n1C[C@@H]1CCCN2CCCC[C@H]12	> 100	> 100	> 100	> 100	> 100	27	> 100	> 100	47	> 100	> 100	> 100	23	> 100	> 2.13
FC(F)(F)c1ccc2[nH]c(Cc3ccc(Cl)cc3)nc2c1	> 100	> 100	16	> 100	20	> 100	> 100	70	26	> 100	> 100	> 100	> 100	> 100	2.69
COCCn1c(Cc2ccc(Cl)c(Cl)c2)nc2cc(C(F)(F)F)ccc21	> 100	> 100	> 100	> 100	> 100	> 100	> 100	> 100	12	> 100	> 100	> 100	> 100	> 100	> 8.33
